In assay [1] the test system is A2780. The assay can be described thus: Antiproliferative activity against human A2780 cells after 2 days by Alamar blue assay. The settings on record: A2780, 48 h.
In assay [2] the test system is A2058. The assay can be described thus: Antiproliferative activity against human A2058 cells after 96 hrs by CellTiter-Glo assay. The conditions noted are these: A2058, 96 h. The assay is classed as functional, cell-based. The method, boiled down:
(§1)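 A2058 melanoma and H522 lung cancer cell lines, run at Eisai by procedures similar to those used for the H460 line; activity reported as IC50.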
In general terms: In ATP-based viability assays light output follows the ATP content of the culture.

The test system of assay [3] is NCI-H522. The assay can be described thus: Antiproliferative activity against human NCI-H522 cells after 96 hrs by CellTiter-Glo assay. The class given is functional, cell-based. The settings on record: NCI-H522, 96 h. In short, it runs like this: as §1

Data on 2 compounds can be found in ChEMBL document CHEMBL2021823, “Antiproliferative acetogenins from a Uvaria sp. from the Madagascar dry forest” (J Nat Prod, 2012).

Bounds are passed on as bounds.

Consider `CCCCCCCCCCCCC[C@H](O)[C@@H]1CC[C@@H]([C@H]2CC[C@H]([C@@H](O)CCCC(O)CCCCCC3=C[C@H](C)OC3=O)O2)O1` (relative stereo), for which the values for the IC50 in assay [1], in assay [2] and in assay [3] were 6.4 µM, 6.6 µM and under 10 µM, respectively.
Consider `CCCCCCCCCCC[C@H](O)[C@@H]1CC[C@@H]([C@H]2CC[C@H]([C@@H](O)CCCCCCCC[C@H](O)CCC3=C[C@H](C)OC3=O)O2)O1` (relative stereo), for which the results for the 50% inhibitory concentration (IC50) in assay [1], in assay [2] and in assay [3] were 8.8 µM, 7.2 µM and under 10 µM, respectively.

By IC50 is commonly meant the concentration at which inhibition is half-maximal. Higher therefore signals lower potency.
